Assay results taken from ChEMBL document CHEMBL1123027, “Synthesis and biological activity of 5-thiobredinin and certain related 5-substituted imidazole-4-carboxamide ribonucleosides” (J Med Chem, 1985).

Experiments:
Human respirovirus 3 [1] = test: In vitro antiviral activity was tested against parainfluenza type 3 (para3) virus; format: functional, para influenza virus; conditions: read-out: ED50 (the source's name)
Rift Valley fever virus [2] = test: In vitro antiviral activity was tested against rift valley fever virus(RVF) virus; format: functional; conditions: read-out: ED50 (the source's name)
Rift Valley fever virus [3] = test: (§1) Therapeutic index against Rift valley fever virus.; format: organism-based; conditions: in vivo, read-out: Therapeutic index
Vaccinia virus [4] = test: In vitro antiviral activity was tested against vaccinia virus(VV); format: functional; conditions: Orthopoxvirus vaccinia; read-out: ED50 (the source's name)
[5] = tested on: Venezuelan equine encephalitis virus; test: In vitro antiviral activity was tested against venezuelan equine encephalomyelitis (VEE) virus; format: functional; conditions: read-out: ED50 (the source's name)
Mus musculus [6] = test: The maximum tolerated dose was evaluated in mice and expressed in terms of mg/kg of body weight; format: functional
Human alphaherpesvirus 2 [7] = test: In vitro antiviral activity was tested against herpes simplex type 2 (HSV-2); format: functional; conditions: read-out: ED50 (the source's name)
Summary of the method: (§2)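 Vero cell monolayers, grown 24 h at 37 °C in 5% CO2 to confluency, were infected with HSV-2 (strain 333) at 100 TCID50 per well. After 30-min adsorption at 37 °C, compound was added in seven 0.5-log steps, final 5 × 10⁻⁶ to 5 × 10⁻³ M, in duplicate wells. After 72 h at 37 °C, the ED50 was taken as 50% inhibition of viral CPE versus untreated controls.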

Vero = test: Maximum tolerated concentration (MTC) was evaluated in vero cells.; format: functional, Chlorocebus sabaeus
Summary of the method: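 Confluent, uninfected Vero monolayers were given compound in seven 0.5-log steps, final 5 × 10⁻⁶ to 5 × 10⁻³ M, one well per concentration, for 72 h at 37 °C in 5% CO2. Wells were checked by microscope for changes in morphology or monolayer density (lysis, rounding, detachment). The MTC is the lowest concentration giving visible cytotoxicity.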

Human respirovirus 3 [8] = test: In vitro antiviral activity was tested against parainfluenza virus type 3 (para3) virus; format: functional, para influenza virus; conditions: read-out: ED50 (the source's name)
Human alphaherpesvirus 2 [9] = test: In vitro antiviral activity was tested against herpes simplex virus type 2 (HSV-2); format: functional; conditions: read-out: ED50 (the source's name); summary of the method: as §2
Mus musculus [10] = test: The maximum tolerated dose was evaluated in mice expressed in terms of mg/kg of body weight; format: functional
Vaccinia virus [11] = test: In vitro antiviral activity was tested against vaccinia virus(VV) virus; format: functional; conditions: Orthopoxvirus vaccinia; read-out: ED50 (the source's name)
Human alphaherpesvirus 2 [12] = test: In vitro antiviral activity was tested against herpes simplex type 2 (HSV-2) virus; format: functional; conditions: read-out: ED50 (the source's name)
[13] = tested on: Venezuelan equine encephalomyelitis virus (VEE); test: Therapeutic index against Venezuelan equine encephalomyelitis virus (VEE); conditions: Venezuelan equine encephalitis virus; read-out: Therapeutic index
Mus musculus [14] = test: The maximum tolerated dose was evaluated in mice and is expressed as mg/kg of body weight; format: functional
Human respirovirus 3 [15] = test: In vitro against parainfluenza type 3 (para3) virus; format: functional, para influenza virus; conditions: read-out: ED50 (the source's name)
[16] = tested on: Venezuelan equine encephalomyelitis virus (VEE); test: Therapeutic index against Venezuelan equine encephalomyelitis virus.; format: organism-based; conditions: venezuelan equine encephalitis virus, in vivo; read-out: Therapeutic index
Mus musculus [17] = test: The maximum tolerated dose was evaluated in mice (mg/kg of body weight).; format: functional
Rift Valley fever virus [18] = test: as §1; conditions: read-out: Therapeutic index

NC(=O)c1ncn(C2O[C@H](CO)[C@@H](O)[C@H]2O)c1S (stereo partly drawn)
EC50 (Human respirovirus 3 [1]): 5 mM | EC50 (Rift Valley fever virus [2]): > 2 mM | selectivity ratio (Rift Valley fever virus [3]): 1.1 | EC50 (Vaccinia virus [4]): 3.8 mM | EC50 [5]: > 2 mM | MTC (Mus musculus [6]): >110 mg/kg | EC50 (Human alphaherpesvirus 2 [7]): > 5 mM | MTC (Vero): >5 mM

CCSc1c(C(N)=O)ncn1C1O[C@H](CO)[C@@H](O)[C@H]1O (stereo partly drawn)
EC50 (Rift Valley fever virus [2]): > 2 mM | selectivity ratio (Rift Valley fever virus [3]): 1.4 | EC50 [5]: > 2 mM | EC50 (Human respirovirus 3 [8]): > 5 mM | EC50 (Human alphaherpesvirus 2 [9]): > 5 mM | MTC (Mus musculus [10]): >121 mg/kg | EC50 (Vaccinia virus [11]): 2600 µM | MTC (Vero): >5 mM

CCS(=O)(=O)c1c(C(N)=O)ncn1C1O[C@H](CO)[C@@H](O)[C@H]1O (stereo partly drawn)
EC50 (Human respirovirus 3 [1]): > 5 mM | EC50 (Rift Valley fever virus [2]): > 2 mM | selectivity ratio (Rift Valley fever virus [3]): 1.21 | EC50 (Vaccinia virus [4]): 3.5 mM | EC50 [5]: > 2 mM | MTC (Mus musculus [6]): >134 mg/kg | EC50 (Human alphaherpesvirus 2 [7]): > 5 mM | MTC (Vero): >5 mM

Cc1c(C(N)=O)ncn1C1O[C@H](CO)[C@@H](O)[C@H]1O (stereo partly drawn)
EC50 (Human alphaherpesvirus 2 [12]): 4 mM | EC50 (Human respirovirus 3 [1]): 0.5 mM | EC50 (Rift Valley fever virus [2]): 1.8 mM | EC50 (Vaccinia virus [11]): 1400 µM | MTC (Vero): 1.6 mM

NC(=O)c1ncn(C2O[C@H](CO)[C@@H](O)[C@H]2O)c1SCc1ccccc1 (stereo partly drawn)
EC50 (Human respirovirus 3 [1]): 4.4 mM | EC50 (Rift Valley fever virus [2]): 1 mM | selectivity ratio (Rift Valley fever virus [3]): 1.9 | EC50 [5]: 1 mM | MTC (Mus musculus [6]): >146 mg/kg | EC50 (Vaccinia virus [11]): 230 µM | EC50 (Human alphaherpesvirus 2 [7]): > 5 mM | MTC (Vero): >5 mM

CSc1c(C(N)=O)ncn1C1O[C@H](CO)[C@@H](O)[C@H]1O (stereo partly drawn)
EC50 (Human respirovirus 3 [1]): 0.73 mM | EC50 (Rift Valley fever virus [2]): 1.8 mM | selectivity ratio (Rift Valley fever virus [3]): 1.2 | selectivity ratio [13]: 0.9 | EC50 [5]: > 1.7 mM | MTC (Mus musculus [14]): >100 mg/kg | EC50 (Human alphaherpesvirus 2 [9]): 4.1 mM | EC50 (Vaccinia virus [11]): 280 µM | MTC (Vero): 1.6 mM

CS(=O)(=O)c1c(C(N)=O)ncn1C1O[C@H](CO)[C@@H](O)[C@H]1O (stereo partly drawn)
EC50 (Human alphaherpesvirus 2 [12]): 5 mM | EC50 (Human respirovirus 3 [15]): > 5 mM | EC50 (Rift Valley fever virus [2]): 0.0087 mM | selectivity ratio (Rift Valley fever virus [3]): 2.8 | EC50 (Vaccinia virus [4]): > 5 mM | selectivity ratio [16]: 1.4 | EC50 [5]: 0.65 mM | MTC (Mus musculus [6]): >400 mg/kg | MTC (Vero): >5 mM

NC(=O)c1ncn([C@@H]2O[C@H](CO)[C@@H](O)[C@H]2O)n1 [RIBAVIRIN]
MTC (Mus musculus [17]): >100 mg/kg | selectivity ratio [16]: 1.5 | selectivity ratio (Rift Valley fever virus [18]): 4
